Residue numbers refer to the chain shown, from its start. In names and notes the source's numbering stands. Entries after “also recorded” stand apart in the source; their conditions may differ.
Tests used:
AtD14 [1] = target: T1, AtD14 (Arabidopsis thaliana, UniProt Q9SQR3); assay: Differential scanning fluorimetry, AtD14; assay type: binding
T1 sequence (Q9SQR3 1-267): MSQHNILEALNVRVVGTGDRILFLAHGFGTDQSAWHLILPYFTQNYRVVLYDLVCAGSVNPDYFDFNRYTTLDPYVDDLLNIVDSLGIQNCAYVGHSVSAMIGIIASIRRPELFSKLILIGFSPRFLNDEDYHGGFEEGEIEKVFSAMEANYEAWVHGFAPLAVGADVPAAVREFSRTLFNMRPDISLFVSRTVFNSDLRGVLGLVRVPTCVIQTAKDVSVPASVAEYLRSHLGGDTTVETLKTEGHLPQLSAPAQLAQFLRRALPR
Outline: (§1)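 Recombinant protein was expressed in E. coli BL21(DE3), GST-affinity captured, tag removed by on-column HRV3 protease, then size-exclusion purified. DSF used 10 μg protein with rac-GR24 and 3× (final) Sypro Orange in 20 mM TRIS-HCl, 30 mM NaCl, 1 mM TCEP-HCl, pH 7.7. Heating ran 25–95°C at 1°C per minute, in triplicate, and was read from the denaturation curve and its derivative.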

AtDLK2 F167A [2] = target: T2, AtDLK2 F167A (Arabidopsis thaliana, UniProt F4J6L0, F167A); assay: Differential scanning fluorimetry, AtDLK2 F167A; assay type: binding
T2 sequence (F4J6L0 1-273 F167A): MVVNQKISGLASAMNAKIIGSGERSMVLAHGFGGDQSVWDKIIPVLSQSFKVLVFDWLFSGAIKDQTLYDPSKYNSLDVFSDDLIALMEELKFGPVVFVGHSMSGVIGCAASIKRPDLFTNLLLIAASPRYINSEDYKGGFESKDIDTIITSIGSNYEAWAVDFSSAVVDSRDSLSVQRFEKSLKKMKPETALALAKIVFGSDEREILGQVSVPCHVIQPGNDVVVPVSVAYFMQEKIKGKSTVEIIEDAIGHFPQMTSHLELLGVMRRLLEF
Outline: as §1

AtDLK2 wt [3] = target: T3, AtDLK2 wt (Arabidopsis thaliana, UniProt F4J6L0); assay: Differential scanning fluorimetry, AtDLK2 wt; assay type: binding
T3 sequence (F4J6L0 1-273): T2 sequence (F4J6L0 1-273 F167A) with A167F

AtD14 [4] = target: T1, AtD14; settings: substrate rac‐GR24; ref Zhao et al., 2013; cited from earlier work
AtDLK2 F167L = target: T4, AtDLK2 F167L (Arabidopsis thaliana, UniProt F4J6L0, F167L); assay: Differential scanning fluorimetry, AtDLK2 F167L; assay type: binding
T4 sequence (F4J6L0 1-273 F167L): T2 sequence (F4J6L0 1-273 F167A) with A167L
Outline: as §1

AtD14 [5] = target: T1, AtD14; assay: Inhibition of AtD14 enzymatic activity on pNP acetate; assay type: biochemical; settings: for inhibition of the enzymatic activity of AtD14 (in words): pNP acetate as substrate
AtKAI2 [6] = target: T5, AtKAI2 (Arabidopsis thaliana, UniProt Q9SZU7); assay: Inhibition of AtKAI2 enzymatic activity on pNP acetate; assay type: biochemical; settings: for inhibition of the enzymatic activity of AtKAI2 (in words): pNP acetate as substrate
T5 sequence (Q9SZU7 1-270): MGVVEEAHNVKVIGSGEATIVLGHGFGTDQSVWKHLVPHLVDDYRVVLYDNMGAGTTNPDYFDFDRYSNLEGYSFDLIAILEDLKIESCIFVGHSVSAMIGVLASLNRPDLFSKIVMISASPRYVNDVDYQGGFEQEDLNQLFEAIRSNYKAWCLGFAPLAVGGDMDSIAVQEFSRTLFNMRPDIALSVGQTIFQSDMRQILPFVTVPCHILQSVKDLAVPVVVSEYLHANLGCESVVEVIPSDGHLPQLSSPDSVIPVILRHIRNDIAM

AtKAI2 [7] = target: T5, AtKAI2; assay: Michaelis–Menten kinetics on para‐nitrophenyl acetate, AtKAI2; assay type: biochemical; settings: substrate pNP acetate
AtDLK2 wt [8] = assay: Michaelis–Menten kinetics on para‐nitrophenyl acetate, AtDLK2 wt; assay type: biochemical, Arabidopsis thaliana; settings: substrate pNP acetate
AtDLK2 F167A [9] = target: T2, AtDLK2 F167A; assay: Michaelis–Menten kinetics on para‐nitrophenyl acetate, AtDLK2 F167A; assay type: biochemical; settings: substrate pNP acetate
AtDLK2 [10] = target: T6, AtDLK2 (Arabidopsis thaliana, UniProt F4J6L0); settings: ref Végh et al., 2017; cited from earlier work
T6 sequence (F4J6L0 1-273): T2 sequence (F4J6L0 1-273 F167A) with A167F

AtDLK2 [11] = target: T6, AtDLK2; settings: at high concentrations; ref Végh et al., 2017; cited from earlier work
[12] = substrate: CC(=O)Oc1ccc([N+](=O)[O-])cc1; assay: Michaelis–Menten kinetics on para‐nitrophenyl acetate, AtD14; assay type: biochemical, Arabidopsis thaliana; settings: other: AtD14, substrate pNP acetate; pH 7.0
[13] = substrate: CC(=O)Oc1ccc([N+](=O)[O-])cc1; assay: Michaelis–Menten kinetics on para‐nitrophenyl acetate, AtKAI2; assay type: biochemical, Arabidopsis thaliana; settings: other: AtKAI2, substrate pNP acetate; pH 7.0
[14] = substrate: CC(=O)Oc1ccc([N+](=O)[O-])cc1; assay: Michaelis–Menten kinetics on para‐nitrophenyl acetate, AtDLK2 wt; assay type: biochemical, Arabidopsis thaliana; settings: other: AtDLK2 wt, substrate pNP acetate; pH 7.0
[15] = substrate: CC(=O)Oc1ccc([N+](=O)[O-])cc1; assay: Michaelis–Menten kinetics on para‐nitrophenyl acetate, AtDLK2 F167L; assay type: biochemical, Arabidopsis thaliana; settings: other: AtDLK2 F167L, substrate pNP acetate; pH 7.0
[16] = substrate: CC(=O)Oc1ccc([N+](=O)[O-])cc1; assay: Michaelis–Menten kinetics on para‐nitrophenyl acetate, AtDLK2 F167A; assay type: biochemical, Arabidopsis thaliana; settings: other: AtDLK2 F167A, substrate pNP acetate; pH 7.0
[17] = 100 μM concentration of 1, pNP acetate as substrate

Molecule: CC1=C[C@H](O/C=C2/C(=O)O[C@@H]3c4ccccc4C[C@H]23)OC1=O (racemic) [rac‐GR24]
- rac‐GR24‐induced destabilization in DSF (AtD14 [1]): clearly destabilize
- rac‐GR24‐induced destabilization in DSF (AtDLK2 F167A [2]): no or marginal
- rac‐GR24‐induced destabilization in DSF (AtDLK2 wt [3]): no or marginal
- turnover rate of AtD14 (AtD14 [4]): 1 molecule/3 min
- rac‐GR24‐induced destabilization in DSF (AtDLK2 F167L): no or marginal

Molecule: CC1(c2ccccc2)CC(C)(C)N2C(=O)C(=O)c3cccc1c32 (stereo not shown) [Compound 1, 4,4,6‐Trimethyl‐6‐phenyl‐5,6‐dihydro‐4H‐pyrrolo[3,2,1‐ij]quinoline‐1,2‐dione]
- retained activity of AtD14 (AtD14 [5]; [17]): 84%
- decrease of AtD14's enzymatic activity (AtD14 [5]; 1 at concentrations of 12.5 μM or higher): slight decrease
- inhibition of the enzymatic activity of AtD14 (in words) (AtD14 [5]): only marginally inhibits
- inhibition of the enzymatic activity of AtD14 (in words) (AtD14 [5]; listed as compound 1): only marginally decreasing
- retained activity of AtKAI2 (AtKAI2 [6]; [17]): 95%
- decrease of AtKAI2's activity (AtKAI2 [6]; 1 at concentrations of 50 μM or higher): marginal decrease
- inhibition of the enzymatic activity of AtKAI2 (in words) (AtKAI2 [6]): only marginally inhibits
- inhibition of the enzymatic activity of AtKAI2 (in words) (AtKAI2 [6]; listed as compound 1): only marginally decreasing

Molecule: CC(=O)Oc1ccc([N+](=O)[O-])cc1 [pNP acetate, para‐nitrophenyl acetate]
- catalytic efficiency of AtKAI2 relative to AtD14 (AtKAI2 [7]): 94 times higher
- catalytic efficiency of AtDLK2 relative to AtD14 (AtDLK2 wt [8]): 625 times higher
- catalytic efficiency of AtDLK2 relative to AtKAI2 (AtDLK2 wt [8]): 6.7 times higher
- turnover number (kcat) (AtDLK2 F167A [9]): 67 molecules per second

Molecule: (−)‐5‐deoxystrigol
- hydrolytic activity of AtDLK2 (in words) (AtDLK2 [10]): moderate hydrolytic activity; also recorded: poor but detectable hydrolytic activity
- reaction of AtDLK2 in DSF experiments (in words) (AtDLK2 [11]): able to react

B1: AtD14 (Arabidopsis thaliana) (protein)
chain: T1 sequence (Q9SQR3 1-267)
- Km [12]: 2.00 ± 0.16 × 10^−2 M
- kcat [12]: 3.2 ± 0.06 s⁻¹
- kcat/Km [12]: 160 ± 12 M⁻¹ s⁻¹

B2: AtKAI2 (Arabidopsis thaliana) (protein)
chain: T5 sequence (Q9SZU7 1-270)
- Km [13]: 1.56 ± 0.06 × 10^−3 M
- kcat [13]: 23.6 ± 0.6 s⁻¹
- kcat/Km [13]: 15100 ± 600 M⁻¹ s⁻¹

B3: AtDLK2 wt (Arabidopsis thaliana) (protein)
chain: T2 sequence (F4J6L0 1-273 F167A) with A167F
- Km [14]: 2.58 ± 0.10 × 10^−4 M
- kcat [14]: 26.6 ± 0.7 s⁻¹
- kcat/Km [14]: 103000 ± 4000 M⁻¹ s⁻¹

B4: AtDLK2 F167L (Arabidopsis thaliana; F167L) (protein)
chain: T2 sequence (F4J6L0 1-273 F167A) with A167L
- Km [15]: 2.53 ± 0.16 × 10^−4 M
- kcat [15]: 69.8 ± 1.5 s⁻¹
- kcat/Km [15]: 276000 ± 17000 M⁻¹ s⁻¹

B5: AtDLK2 F167A (Arabidopsis thaliana; F167A) (protein)
chain: T2 sequence (F4J6L0 1-273 F167A)
- Km [16]: 2.78 ± 0.08 × 10^−4 M
- kcat [16]: 66.9 ± 0.6 s⁻¹
- kcat/Km [16]: 241000 ± 7000 M⁻¹ s⁻¹

Source: PMC9470386 (Plant Direct, 2022)
